Calls of active or inactive are those of the source. No cut-off for these calls is given here.
Legend:
[1] = molecular target: T1, Serine/threonine-protein kinase D1 (Homo sapiens, UniProt Q15139); assay: Inhibition of PKD1 assessed as inhibition of HDAC5 neuclear export
T1 sequence (Q15139 whole entry): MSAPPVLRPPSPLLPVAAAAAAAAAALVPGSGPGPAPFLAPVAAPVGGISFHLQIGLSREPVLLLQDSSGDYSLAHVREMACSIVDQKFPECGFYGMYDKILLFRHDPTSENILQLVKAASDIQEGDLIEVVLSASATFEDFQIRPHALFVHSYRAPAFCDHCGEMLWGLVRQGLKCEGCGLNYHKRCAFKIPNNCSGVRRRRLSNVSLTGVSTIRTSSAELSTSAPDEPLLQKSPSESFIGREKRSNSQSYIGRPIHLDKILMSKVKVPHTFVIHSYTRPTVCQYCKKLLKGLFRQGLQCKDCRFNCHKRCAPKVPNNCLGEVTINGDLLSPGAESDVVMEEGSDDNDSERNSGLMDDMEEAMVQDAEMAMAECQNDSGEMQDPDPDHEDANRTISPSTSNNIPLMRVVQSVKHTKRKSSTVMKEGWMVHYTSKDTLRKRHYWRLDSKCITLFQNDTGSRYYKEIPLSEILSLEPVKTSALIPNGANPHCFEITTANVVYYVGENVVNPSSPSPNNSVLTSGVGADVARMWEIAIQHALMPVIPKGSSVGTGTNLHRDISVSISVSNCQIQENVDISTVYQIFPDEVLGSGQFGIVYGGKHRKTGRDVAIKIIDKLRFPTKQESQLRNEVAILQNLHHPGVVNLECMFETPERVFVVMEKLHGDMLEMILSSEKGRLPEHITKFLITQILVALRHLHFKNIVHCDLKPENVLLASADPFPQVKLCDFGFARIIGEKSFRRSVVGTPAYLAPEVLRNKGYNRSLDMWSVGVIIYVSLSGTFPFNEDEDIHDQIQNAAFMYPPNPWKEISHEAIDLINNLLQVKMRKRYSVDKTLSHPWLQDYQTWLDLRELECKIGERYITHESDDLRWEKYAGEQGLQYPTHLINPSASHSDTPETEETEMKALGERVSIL
Procedure, shortened: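 Neonatal rat ventricular myocytes infected with adenovirus encoding GFP-HDAC5 and plated on gelatin-coated wells. Cells exposed to compound and stimulated with PGF2α for 2 h, then fixed. Cytoplasmic versus nuclear GFP intensity quantified by high-content imaging.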

[2] = molecular target: T2, Serine/threonine-protein kinase D1 (Homo sapiens) (UniProt Q15139); assay: Inhibition of PKD1 autophosphorylation at 1 uM
T2 sequence (whole entry): T1 sequence (Q15139 whole entry)

[3] = molecular target: T3, Serine/threonine-protein kinase D2 (Homo sapiens, UniProt Q9BZL6); assay: Inhibition of PKD2 by TR-FRET assay
T3 sequence (Q9BZL6 whole entry): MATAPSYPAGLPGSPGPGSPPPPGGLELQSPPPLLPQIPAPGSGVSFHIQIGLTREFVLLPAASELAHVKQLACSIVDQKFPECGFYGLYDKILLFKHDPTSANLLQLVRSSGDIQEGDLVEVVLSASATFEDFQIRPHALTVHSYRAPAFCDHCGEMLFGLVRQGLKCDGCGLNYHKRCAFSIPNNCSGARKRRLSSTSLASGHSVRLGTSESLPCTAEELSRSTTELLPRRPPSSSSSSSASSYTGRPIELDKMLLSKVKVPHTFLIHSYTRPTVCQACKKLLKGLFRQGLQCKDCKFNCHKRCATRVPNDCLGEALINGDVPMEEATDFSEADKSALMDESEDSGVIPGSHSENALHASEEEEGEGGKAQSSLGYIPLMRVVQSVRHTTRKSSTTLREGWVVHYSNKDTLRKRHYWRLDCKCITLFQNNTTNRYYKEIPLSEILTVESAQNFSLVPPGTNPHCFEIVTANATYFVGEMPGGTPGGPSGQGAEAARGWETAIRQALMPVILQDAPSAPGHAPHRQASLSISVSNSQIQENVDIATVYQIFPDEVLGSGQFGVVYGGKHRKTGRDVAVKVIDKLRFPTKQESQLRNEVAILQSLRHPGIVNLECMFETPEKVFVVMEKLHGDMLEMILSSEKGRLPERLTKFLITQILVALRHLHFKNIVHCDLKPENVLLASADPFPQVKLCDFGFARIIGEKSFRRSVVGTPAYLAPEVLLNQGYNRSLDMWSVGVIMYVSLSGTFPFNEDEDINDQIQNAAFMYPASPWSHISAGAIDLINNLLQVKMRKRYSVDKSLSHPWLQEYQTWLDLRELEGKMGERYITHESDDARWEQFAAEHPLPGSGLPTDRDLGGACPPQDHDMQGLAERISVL

[4] = molecular target: Calcium/calmodulin-dependent protein kinase type II subunit beta (Homo sapiens) (UniProt Q13554); assay: Inhibition of human CaMK2beta; details: concentration not given here
Procedure, shortened: (§1)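 Selectivity screen run externally (Invitrogen SelectScreen). Percent inhibition measured at 1 μM compound, mean of 2 measurements.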

[5] = molecular target: Calcium/calmodulin-dependent protein kinase type II subunit delta (Homo sapiens) (UniProt Q13557); assay: Inhibition of human CaMK2delta; details: concentration not given here; procedure, shortened: as §1
[6] = molecular target: T4, Calcium/calmodulin-dependent protein kinase type IV (Homo sapiens) (UniProt Q16566); assay: Inhibition of human CaMK4; details: concentration not given here; procedure, shortened: as §1
T4 sequence (whole entry): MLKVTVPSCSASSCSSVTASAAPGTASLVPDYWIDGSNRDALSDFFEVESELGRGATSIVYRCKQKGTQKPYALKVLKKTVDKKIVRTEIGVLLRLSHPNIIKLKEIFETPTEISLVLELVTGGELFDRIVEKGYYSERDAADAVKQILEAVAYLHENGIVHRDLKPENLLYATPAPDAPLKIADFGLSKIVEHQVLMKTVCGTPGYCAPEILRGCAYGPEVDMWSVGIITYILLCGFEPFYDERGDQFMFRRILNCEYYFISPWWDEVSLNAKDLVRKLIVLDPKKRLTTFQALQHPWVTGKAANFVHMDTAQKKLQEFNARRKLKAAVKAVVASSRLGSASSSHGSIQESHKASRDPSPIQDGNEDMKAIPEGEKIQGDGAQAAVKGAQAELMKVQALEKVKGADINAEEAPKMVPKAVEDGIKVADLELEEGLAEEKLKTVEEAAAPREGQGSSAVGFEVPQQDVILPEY

[7] = molecular target: Serine/threonine-protein kinase MARK1 (Homo sapiens) (UniProt Q9P0L2); assay: Inhibition of human MARK1; details: concentration not given here; procedure, shortened: as §1
[8] = molecular target: G protein-coupled receptor kinase 5 (Homo sapiens) (UniProt P34947); assay: Inhibition of human GRK5; details: concentration not given here; procedure, shortened: as §1
[9] = molecular target: Protein kinase C delta type (Homo sapiens) (UniProt Q05655); assay: Inhibition of human PKCdelta; details: concentration not given here; procedure, shortened: as §1
[10] = Drug level in Dahl salt-sensitive rat left ventricle at 5 mg/kg, sc qd; details: in vivo, read-out: Drug uptake
Rattus norvegicus = assay: Ex vivo inhibition of PKD in PBMC isolated from Dahl salt-sensitive sc dosed rat assessed as inhibition of PMA-induced HDAC phosphorylation

Sequence of Calcium/calmodulin-dependent protein kinase type II subunit beta (Homo sapiens) (Q13554 whole entry): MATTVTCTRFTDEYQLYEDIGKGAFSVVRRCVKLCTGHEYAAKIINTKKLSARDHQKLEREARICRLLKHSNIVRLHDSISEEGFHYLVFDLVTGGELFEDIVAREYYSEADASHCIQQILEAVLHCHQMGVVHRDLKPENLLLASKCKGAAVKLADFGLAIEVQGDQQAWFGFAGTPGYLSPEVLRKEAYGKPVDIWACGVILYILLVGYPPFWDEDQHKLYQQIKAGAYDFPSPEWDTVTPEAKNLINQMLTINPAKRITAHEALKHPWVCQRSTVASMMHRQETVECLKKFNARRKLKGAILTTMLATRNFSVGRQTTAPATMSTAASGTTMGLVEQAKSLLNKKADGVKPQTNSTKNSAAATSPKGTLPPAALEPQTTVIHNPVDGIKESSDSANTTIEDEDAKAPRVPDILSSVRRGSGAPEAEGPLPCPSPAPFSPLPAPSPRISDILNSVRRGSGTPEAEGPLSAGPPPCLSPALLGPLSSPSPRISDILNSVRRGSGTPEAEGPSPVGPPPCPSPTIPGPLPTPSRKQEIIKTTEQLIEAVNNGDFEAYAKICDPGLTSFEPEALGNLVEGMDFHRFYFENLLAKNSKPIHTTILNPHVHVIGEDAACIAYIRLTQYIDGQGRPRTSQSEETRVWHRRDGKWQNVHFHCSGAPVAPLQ
Sequence of Serine/threonine-protein kinase MARK1 (Homo sapiens) (Q9P0L2 whole entry, looked up): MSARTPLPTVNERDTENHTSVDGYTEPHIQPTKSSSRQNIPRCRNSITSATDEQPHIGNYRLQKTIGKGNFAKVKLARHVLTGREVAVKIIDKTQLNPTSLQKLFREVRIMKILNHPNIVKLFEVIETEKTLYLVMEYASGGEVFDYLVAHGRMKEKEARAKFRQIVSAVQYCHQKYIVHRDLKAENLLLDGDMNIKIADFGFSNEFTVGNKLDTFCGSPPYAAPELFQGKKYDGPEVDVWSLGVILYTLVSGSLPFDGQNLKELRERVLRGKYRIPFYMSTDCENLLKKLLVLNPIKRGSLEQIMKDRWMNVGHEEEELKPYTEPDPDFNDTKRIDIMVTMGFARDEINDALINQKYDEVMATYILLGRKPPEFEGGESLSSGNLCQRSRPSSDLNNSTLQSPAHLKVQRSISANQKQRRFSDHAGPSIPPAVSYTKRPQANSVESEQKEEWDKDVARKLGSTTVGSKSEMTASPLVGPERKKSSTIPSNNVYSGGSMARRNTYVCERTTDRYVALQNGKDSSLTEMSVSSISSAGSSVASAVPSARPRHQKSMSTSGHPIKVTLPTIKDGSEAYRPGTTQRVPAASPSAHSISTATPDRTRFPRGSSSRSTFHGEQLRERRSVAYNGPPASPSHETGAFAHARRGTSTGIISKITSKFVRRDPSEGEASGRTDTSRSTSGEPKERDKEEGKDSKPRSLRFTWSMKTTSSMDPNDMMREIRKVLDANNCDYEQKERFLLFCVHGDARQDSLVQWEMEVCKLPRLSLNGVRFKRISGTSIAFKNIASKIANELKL
Sequence of G protein-coupled receptor kinase 5 (Homo sapiens) (P34947 whole entry, looked up): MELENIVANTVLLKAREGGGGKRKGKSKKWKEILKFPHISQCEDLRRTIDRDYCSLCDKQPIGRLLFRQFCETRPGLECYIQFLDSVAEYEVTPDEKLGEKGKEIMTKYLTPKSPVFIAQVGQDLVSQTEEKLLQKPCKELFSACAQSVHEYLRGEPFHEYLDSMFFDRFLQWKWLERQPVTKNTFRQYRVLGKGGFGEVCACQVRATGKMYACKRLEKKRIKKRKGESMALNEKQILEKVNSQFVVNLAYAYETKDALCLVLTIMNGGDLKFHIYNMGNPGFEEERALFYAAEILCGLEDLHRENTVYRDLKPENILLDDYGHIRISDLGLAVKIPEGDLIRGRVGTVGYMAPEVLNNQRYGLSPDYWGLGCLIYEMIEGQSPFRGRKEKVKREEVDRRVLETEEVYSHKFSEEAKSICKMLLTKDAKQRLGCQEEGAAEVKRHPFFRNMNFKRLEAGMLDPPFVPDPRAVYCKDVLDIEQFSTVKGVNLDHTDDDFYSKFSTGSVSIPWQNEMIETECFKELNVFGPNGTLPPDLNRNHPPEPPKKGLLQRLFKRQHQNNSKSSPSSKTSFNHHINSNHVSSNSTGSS
Sequence of Protein kinase C delta type (Homo sapiens) (Q05655 whole entry, looked up): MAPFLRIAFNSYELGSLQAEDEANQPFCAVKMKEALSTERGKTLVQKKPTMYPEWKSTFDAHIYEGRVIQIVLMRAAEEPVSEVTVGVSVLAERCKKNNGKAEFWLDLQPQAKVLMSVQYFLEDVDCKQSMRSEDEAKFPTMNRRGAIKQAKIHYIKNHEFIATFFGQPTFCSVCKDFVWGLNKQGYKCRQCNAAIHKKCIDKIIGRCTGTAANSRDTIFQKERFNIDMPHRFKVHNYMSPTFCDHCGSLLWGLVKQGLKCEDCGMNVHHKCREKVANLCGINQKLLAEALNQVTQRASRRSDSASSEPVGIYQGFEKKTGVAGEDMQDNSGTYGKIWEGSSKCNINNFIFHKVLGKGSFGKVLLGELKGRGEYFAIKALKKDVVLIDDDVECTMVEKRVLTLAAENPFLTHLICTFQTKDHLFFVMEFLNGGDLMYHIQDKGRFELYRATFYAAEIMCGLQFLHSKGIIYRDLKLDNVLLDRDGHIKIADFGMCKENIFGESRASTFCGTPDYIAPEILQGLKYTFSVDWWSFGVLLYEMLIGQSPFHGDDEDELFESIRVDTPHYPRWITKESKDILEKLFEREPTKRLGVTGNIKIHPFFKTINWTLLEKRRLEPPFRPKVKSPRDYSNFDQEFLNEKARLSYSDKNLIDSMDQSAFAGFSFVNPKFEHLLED
Sequence of Calcium/calmodulin-dependent protein kinase type II subunit delta (Homo sapiens) (Q13557 whole entry): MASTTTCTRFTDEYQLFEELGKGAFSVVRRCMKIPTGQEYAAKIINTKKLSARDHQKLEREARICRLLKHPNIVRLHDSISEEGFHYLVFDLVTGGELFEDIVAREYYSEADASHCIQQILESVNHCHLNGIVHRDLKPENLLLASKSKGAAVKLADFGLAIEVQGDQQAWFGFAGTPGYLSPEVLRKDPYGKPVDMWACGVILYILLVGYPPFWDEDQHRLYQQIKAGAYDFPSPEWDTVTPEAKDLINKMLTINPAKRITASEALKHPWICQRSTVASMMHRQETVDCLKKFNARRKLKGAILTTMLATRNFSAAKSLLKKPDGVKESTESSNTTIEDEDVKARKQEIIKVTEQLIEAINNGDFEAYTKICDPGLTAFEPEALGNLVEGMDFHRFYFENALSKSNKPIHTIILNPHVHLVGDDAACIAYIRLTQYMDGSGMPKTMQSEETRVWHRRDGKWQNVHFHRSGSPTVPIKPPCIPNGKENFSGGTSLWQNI

In the case of `NC(=O)c1cc(-c2ccnc(NC3CCCCC3)c2)nc(N2CCNCC2)c1`, the EC50 [1] is reported as 77 nM, the inhibition [2] is reported as “Active” and the IC50 [3] is reported as 9 nM. For the same compound, the inhibition [4] was 3%, the inhibition [5] was 26% and the inhibition [6] was 1%. For the same compound, the inhibition [7] was 24%, the inhibition [8] was 2% and the inhibition [9] was 22%. For the same compound, the concentration [10] was 12 µM and the Activity (Rattus norvegicus) was “Active”.

Source: ChEMBL document CHEMBL1212911, “Identification of potent and selective amidobipyridyl inhibitors of protein kinase D” (J Med Chem, 2010)
